For assay [1], the system named is Rattus norvegicus. In words: Tested for maximum fall in mean arterial pressure in Spontaneously hypertensive rats after peroral administration by using 1% methyl cellulose as vehicle at 20 mg/kg. As to conditions: route oral. It is filed as functional.
Assay [2] concerns Rattus norvegicus. Nature of the assay: Tested for maximum fall in mean arterial pressure in Spontaneously hypertensive rats after peroral administration by using 1% methyl cellulose as vehicle at 5 mg/kg. It is filed as functional. As to conditions: route oral.
In assay [3] the test system is Canis familiaris. Nature of the assay: Beta adrenergic blockade activity was measured in anesthetized dogs by blockade of isoproterenol induced tachycardia after iv administration. It is filed as functional. As to conditions: Canis lupus familiaris. Put shortly:
(§1)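 Mongrel dogs of either sex (8–13 kg) anesthetized with vinbarbital 50 mg/kg iv. Vagi cut, trachea cannulated, with artificial respiration only if required. Blood pressure recorded via femoral artery catheter and heart rate from the pressure pulse. Drugs given through a femoral vein catheter. Isoproterenol challenge at 0.5 μg/kg iv; the resulting hypotension and tachycardia were computed.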

The subject of assay [4] is Canis familiaris. In words: Tested for increase in iliac blood flow was measured in anesthetized dogs before timolol administered intra arterially at dose […]. It is filed as functional, Canis lupus familiaris, Artery. Put shortly: (§2)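 Adult mongrel dogs of either sex (8–13 kg) under vinbarbital 50 mg/kg iv, with vagi cut and trachea cannulated. Carotid arterial pressure recorded. A 3.0 mm flow transducer on the right iliac artery. Intraarterial injections via a left femoral catheter tipped at the iliac bifurcation. Isoproterenol 0.4 μg ia given before and after timolol (320, 800 or 2000 μg/kg iv) to check β-blockade.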

Assay [5] concerns Canis familiaris. Nature of the assay: Tested for increase in iliac blood flow was measured in anesthetized dogs after timolol administered intravenous at dose 1600 mg/kg. It is filed as functional, Canis lupus familiaris, Artery.
Assay [6] relates to Canis familiaris. In words: Beta adrenergic blockade activity was measured in anesthetized dogs by blockade of isoproterenol induced hypotension after iv administration. It is filed as functional. As to conditions: Canis lupus familiaris. Put shortly:
as §1

The test system of assay [7] is Canis familiaris. Nature of the assay: Tested for increase in iliac blood flow was measured in anesthetized dogs after timolol administered intravenous at dose 2000 mg/kg. In kind it is functional, Canis lupus familiaris, Artery. Put shortly: as §2
The test system of assay [8] is Rattus norvegicus. In words: Tested for maximum fall in mean arterial pressure in Spontaneously hypertensive rats after peroral administration by using 1% methyl cellulose as vehicle at 80 mg/kg. It is filed as functional. The settings on record: route oral.
Assay [9] deals with Rattus norvegicus. In words: Tested for maximum fall in mean arterial pressure in Spontaneously hypertensive rats after peroral administration by using 1% methyl cellulose as vehicle at 1.25 mg/kg. As to conditions: route oral. In kind it is functional.
The subject of assay [10] is Canis familiaris. In words: Tested for increase in iliac blood flow was measured in anesthetized dogs after timolol administered intravenous at dose 800 mg/kg. In kind it is functional, Canis lupus familiaris, Artery. Put shortly: as §2
Assay [11] relates to Rattus norvegicus. Nature of the assay: Tested for maximum fall in mean arterial pressure in Spontaneously hypertensive rats after peroral administration by using 1% methyl cellulose as vehicle at 0.312 mg/kg. In kind it is functional. As to conditions: route oral.
In assay [12] the test system is Canis familiaris. In words: Tested for increase in iliac blood flow was measured in anesthetized dogs after timolol administered intravenously at dose 800 µg/kg.
Assay [13] deals with Rattus norvegicus. In words: Tested for maximum fall in mean arterial pressure in Spontaneously hypertensive rats after peroral administration by using 1% methyl cellulose as vehicle at 0.078 mg/kg. In kind it is functional. The settings on record: route oral.
For assay [14], the system named is Canis familiaris. Nature of the assay: Tested for increase in iliac blood flow was measured in anesthetized dogs before timolol administered intra arterially at dose 400 mg/kg.
Assay [15] relates to Rattus norvegicus. In words: Comparative effect on Maximum fall in mean arterial pressure of spontaneously hypertensive rat at the dose 1.25 mg/kg per os. It is filed as functional, Artery.
Assay [16] has as its system Rattus norvegicus. Nature of the assay: Comparative effect on Maximum fall in mean arterial pressure of spontaneously hypertensive rat at the dose 0.625 mg/kg per os. In kind it is functional, Artery.
Assay [17] has as its system Rattus norvegicus. In words: Comparative effect on Maximum fall in mean arterial pressure of spontaneously hypertensive rat at the dose 0.312 mg/kg per os. In kind it is functional, Artery.

“And” between values parts separate entries of the source, which are not always exact repeats. Identical values can stand only once.

The ED50 is the midpoint of the dose-response relation. Low values mean an effect at a small dose, high ones a need for a large dose.

In the case of `CC(C)(C)NCC(O)COc1nscc1Br` (configuration not stated), the MAP in the assay on Rattus norvegicus [1] was 30 mmHg; in the assay with Rattus norvegicus [2], 41 mmHg. The ED50 was determined as 3 µg/kg with Canis familiaris [3] and 0.003 mg/kg with Canis familiaris [6]. Also, the Activity in the assay with Canis familiaris [4] is 31 mL/min; in the assay on Canis familiaris [5], 33 mL/min.
In turn, `CCOC(=O)c1sc(SC)nc1OCC(O)CNC(C)(C)C` (configuration not stated) yielded an MAP in the assay with Rattus norvegicus [1] of 15 mmHg.
`CCOC(=O)c1scnc1OCC(O)CNC(C)(C)C` (configuration not stated) showed an MAP with Rattus norvegicus [1] of 9 mmHg.
In the case of `CC(C)(C)NCC(O)COc1nc2ncccc2cc1C#N` (configuration not stated), the MAP in the assay with Rattus norvegicus [1] came to 28 mmHg; in the assay with Rattus norvegicus [2] it was 22 mmHg. This compound also showed an Activity with Canis familiaris [4] of 0 mL/min.
As to `CC(C)(C)NCC(O)COc1nscc1C#N` (configuration not stated), the MAP in the assay on Rattus norvegicus [1] was 52 mmHg; with Rattus norvegicus [2] (5 mg/kg), 27 mmHg and 9 mmHg. For the same compound, the ED50 amounted to 28 µg/kg with Canis familiaris [3] and 0.027 mg/kg in the assay on Canis familiaris [6]. The Activity stood at 22 mL/min with Canis familiaris [4] and 20 mL/min in the assay with Canis familiaris [7].
As for `Cc1nc(OC[C@@H](O)CNC(C)(C)C)c(C(N)=O)s1`, the MAP in the assay on Rattus norvegicus [1] is reported as 11 mmHg.
Turning to `CC(C)(C)NC[C@H](O)COc1nc(-c2ccccc2)sc1C(N)=O`, the MAP with Rattus norvegicus [1] turned out to be 15 mmHg.
For the compound `CC(C)(C)NC[C@H](O)COc1nc(-c2ccccc2)sc1C#N`, the MAP in the assay with Rattus norvegicus [1] amounted to 9 mmHg; in the assay on Rattus norvegicus [2] it was 11 mmHg; in the assay on Rattus norvegicus [8], 14 mmHg.
With `Cc1sc(-c2ccccc2)nc1OC[C@@H](O)CNC(C)(C)C`, the MAP with Rattus norvegicus [1] worked out at 17 mmHg; with Rattus norvegicus [8], 12 mmHg.
Compound `CCOC(=O)c1sc(-c2ccccc2)nc1OC[C@@H](O)CNC(C)(C)C` gave an MAP in the assay on Rattus norvegicus [1] of 10 mmHg.
On to `Cc1sc(-c2ccncc2)nc1OC[C@@H](O)CNC(C)(C)C`, for which the MAP is given as 41 mmHg in the assay with Rattus norvegicus [1] and 8 mmHg with Rattus norvegicus [2].
`Cc1nc(OC[C@@H](O)CNC(C)(C)C)c(C#N)s1` yielded an MAP with Rattus norvegicus [1] of 21 mmHg.
On the same count and under the same terms, under `CC(C)(C)NCC(O)COc1nc2ccncc2cc1C#N` (configuration not stated) stands 22 mmHg.
For `CC(C)(C)NCC(O)COc1ncccc1C#N` (configuration not stated), the ED50 with Canis familiaris [3] turned out to be 1.5 µg/kg; in the assay with Canis familiaris [6], 0.0052 mg/kg. In addition, the Activity in the assay on Canis familiaris [4] was determined as 98 mL/min; in the assay on Canis familiaris [7], 90 mL/min; in the assay with Canis familiaris [10], 62 mL/min; in the assay on Canis familiaris [12], 38 mL/min. Besides, the MAP was found to be 47 mmHg in the assay on Rattus norvegicus [9], 30 mmHg with Rattus norvegicus [11] and 19 mmHg in the assay with Rattus norvegicus [13].
For `CSc1nc(OCC(O)CNC(C)(C)C)c(C(N)=O)s1` (configuration not stated), the MAP in the assay on Rattus norvegicus [1] is recorded as 11 mmHg.
As for `CC(C)(C)NCC(O)COc1ncsc1C#N` (configuration not stated), the MAP in the assay on Rattus norvegicus [1] came to 37 mmHg; in the assay on Rattus norvegicus [2] it was 42 mmHg; with Rattus norvegicus [9], 29 mmHg; with Rattus norvegicus [11], 26 mmHg; in the assay on Rattus norvegicus [13], 11 mmHg. In addition, the ED50 in the assay on Canis familiaris [3] turned out to be 10 µg/kg; in the assay with Canis familiaris [6] it was 0.03 mg/kg. This compound came in with an Activity with Canis familiaris [4] of 125 mL/min.
As to `CC(C)(C)NCC(O)COc1nccnc1C#N` (configuration not stated), in the assay with Rattus norvegicus [1], the MAP was determined as 8 mmHg.
Turning to `CC(C)(C)NCC(O)COc1nsnc1C#N` (configuration not stated), the MAP with Rattus norvegicus [2] is listed as 9 mmHg.
Regarding `CC(C)(C)NCC(O)COc1ccsn1` (configuration not stated), the MAP with Rattus norvegicus [1] was 22 mmHg; with Rattus norvegicus [2] it was 26 mmHg; with Rattus norvegicus [9], 8 mmHg.
In the case of `Cc1nc(OCC(O)CNC(C)(C)C)c(C(N)=O)s1` (racemic), the MAP stood at 23 mmHg with Rattus norvegicus [1], 30 mmHg in the assay on Rattus norvegicus [2] and 22 mmHg in the assay with Rattus norvegicus [9].
As for `NNc1nncc2ccccc12` [HYDRALAZINE], the Activity in the assay on Canis familiaris [4] is 66 mL/min; in the assay on Canis familiaris [14], 78 mL/min.
On to `CC(C)NCC(O)COc1cccc2ccccc12` (configuration not stated) [PROPRANOLOL], for which the values for the MAP in the assay on Rattus norvegicus [1], in the assay on Rattus norvegicus [2] and in the assay with Rattus norvegicus [9] were 14 mmHg, 7 mmHg and 12 mmHg, respectively. The ED50 in the assay on Canis familiaris [3] came to 51 µg/kg; with Canis familiaris [6], 0.019 mg/kg.
Turning to `CC(C)(C)NC[C@H](O)COc1nsnc1N1CCOCC1` [TIMOLOL], the MAP in the assay with Rattus norvegicus [15] is -1 mmHg; in the assay with Rattus norvegicus [16], 0 mmHg; in the assay with Rattus norvegicus [17], 3 mmHg. For the same compound, the values for the ED50 in the assay on Canis familiaris [3] and with Canis familiaris [6] were 2.4 µg/kg and 0.0013 mg/kg, respectively.

Source of the values: ChEMBL document CHEMBL1121527, “Heterocyclic analogues of the antihypertensive beta-adrenergic blocking agent (S)-2-[3-(ter-butylamino)-2-hydroxypropoxy]-3-cyanopyridine” (1980).
